The test addresses Inward rectifier potassium channel 2 (Homo sapiens) (UniProt P63252). Kind of test: Kir2.1 channel activation or block, dose response, selectivity assay for GIRK activator project, cell-based, human, thallium flux, concentration-response (AID 623984). The procedure, abridged: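 Probe or stimulus: bicarbonate thallium stimulus (Tl2SO4, NaHCO3, pH 7.4) plus EC20 glutamate / Material: hKir2.1 T-REx-293 cells, tetracycline-induced / Incubation: 4 min compound pre-incubation before stimulus / Measured by: thallium flux fluorescence, FluoZin-2 AM dye, sampled at 1 Hz / Read-out basis: background-corrected fluorescence slope as % vehicle / Control set: vehicle and uninduced-cell wells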

Active and inactive are the calls of the source. The rule behind the calls is not given here.

Chain of Inward rectifier potassium channel 2 (Homo sapiens) (P63252 whole entry, looked up): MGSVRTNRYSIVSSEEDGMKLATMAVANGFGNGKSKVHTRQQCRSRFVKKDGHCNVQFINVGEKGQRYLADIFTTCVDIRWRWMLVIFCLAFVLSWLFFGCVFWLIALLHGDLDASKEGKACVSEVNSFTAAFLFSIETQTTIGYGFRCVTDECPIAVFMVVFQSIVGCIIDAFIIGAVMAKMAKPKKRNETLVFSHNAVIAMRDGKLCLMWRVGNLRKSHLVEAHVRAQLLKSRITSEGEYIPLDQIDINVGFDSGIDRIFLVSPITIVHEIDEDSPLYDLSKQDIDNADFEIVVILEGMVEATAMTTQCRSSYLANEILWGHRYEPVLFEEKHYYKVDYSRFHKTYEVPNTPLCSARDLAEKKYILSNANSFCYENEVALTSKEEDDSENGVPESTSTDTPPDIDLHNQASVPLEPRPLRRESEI

On to `Cc1cc(NC(=O)Nc2ccc(F)c(F)c2)n(-c2ccccc2)n1`, for which the compound was called inactive.

The values are drawn from PubChem BioAssay AID623984 (Vanderbilt High Throughput Screening Facility, 2012).
